Measured values taken from ChEMBL document CHEMBL3585252, “Selaginellin and biflavonoids as protein tyrosine phosphatase 1B inhibitors from Selaginella tamariscina and their glucose uptake stimulatory effects” (Bioorg Med Chem, 2015).

Columns and labels:
[1] = target: T1, Tyrosine-protein phosphatase non-receptor type 1 (Mus musculus) (UniProt P35821); experiment: Inhibition of PTP1B in mouse 3T3L1 cells assessed as stimulation of 2-NBDG uptake preincubated for 24 hrs followed by 2-NBDG addition measured after 30 mins by fluorescence reader analysis; assay type: cell-based; settings: 3T3-L1
T1 sequence (whole entry): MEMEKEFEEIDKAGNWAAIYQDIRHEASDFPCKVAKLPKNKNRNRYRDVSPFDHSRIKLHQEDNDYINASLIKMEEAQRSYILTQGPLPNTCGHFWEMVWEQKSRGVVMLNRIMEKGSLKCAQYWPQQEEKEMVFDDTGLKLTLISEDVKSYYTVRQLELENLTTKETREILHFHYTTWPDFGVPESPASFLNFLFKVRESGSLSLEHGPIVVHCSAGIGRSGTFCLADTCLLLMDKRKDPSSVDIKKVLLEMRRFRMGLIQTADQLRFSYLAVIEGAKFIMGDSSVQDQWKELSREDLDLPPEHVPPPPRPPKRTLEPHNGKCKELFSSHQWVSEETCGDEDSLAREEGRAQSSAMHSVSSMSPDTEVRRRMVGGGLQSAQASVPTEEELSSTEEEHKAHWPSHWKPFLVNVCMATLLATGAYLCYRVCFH
How it was run: (§1)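 3T3-L1 preadipocytes were grown to confluence and differentiated for 8 days (days 0–8). Mature adipocytes were treated with compound at 5 and 10 µM, or with insulin at 100 nM; DMSO was the vehicle control. 2-NBDG was then added for 30 min. Uptake is expressed as fold induction over the DMSO control.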

[2] = target: T1, Tyrosine-protein phosphatase non-receptor type 1 (Mus musculus); experiment: Inhibition of PTP1B in mouse 3T3L1 cells assessed as stimulation of 2-NBDG uptake at 10 uM preincubated for 24 hrs followed by 2-NBDG addition measured after 30 mins by fluorescence reader analysis relative to control; assay type: cell-based; settings: 3T3-L1; how it was run: as §1
[3] = Cytotoxicity against mouse 3T3L1 cells assessed as inhibition of cell viability at 5 to 10 uM after 48 hrs by MTT assay; assay type: cell-based; settings: 3t3-l1, 48 h
How it was run: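 Differentiated 3T3-L1 adipocytes were exposed to compound at 5 and 10 µM without 2-NBDG. Viability was read by MTT assay.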

[4] = target: T2, Tyrosine-protein phosphatase non-receptor type 1 (Homo sapiens) (UniProt P18031); experiment: (§2) Inhibition of human recombinant PTP1B using p-NPP as substrate preincubated for 10 mins followed by substrate addition measured after 20 mins by microplate reader analysis
T2 sequence (whole entry): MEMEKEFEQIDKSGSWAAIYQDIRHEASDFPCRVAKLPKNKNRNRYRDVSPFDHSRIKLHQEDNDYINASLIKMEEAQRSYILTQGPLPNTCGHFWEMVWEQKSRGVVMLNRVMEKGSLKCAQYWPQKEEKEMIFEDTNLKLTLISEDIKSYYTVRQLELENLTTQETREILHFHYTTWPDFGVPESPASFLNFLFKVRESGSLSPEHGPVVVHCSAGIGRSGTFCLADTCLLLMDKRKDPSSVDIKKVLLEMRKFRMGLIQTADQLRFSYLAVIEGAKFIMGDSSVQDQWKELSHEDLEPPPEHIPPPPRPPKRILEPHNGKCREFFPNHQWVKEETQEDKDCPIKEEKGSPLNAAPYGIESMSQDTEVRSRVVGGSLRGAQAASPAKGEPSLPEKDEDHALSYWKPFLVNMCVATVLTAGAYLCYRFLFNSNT
How it was run: (§3)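 Enzyme inhibition was tested at graded concentrations. IC50 was obtained by regression analysis and reported as mean ± SD of three replicates.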

[5] = target: T3, Tyrosine-protein phosphatase non-receptor type 1 (Homo sapiens, UniProt P18031); experiment: as §2; how it was run: as §3
T3 sequence (P18031 whole entry): T2 sequence (whole entry)

[6] = target: T3, Tyrosine-protein phosphatase non-receptor type 1; experiment: Mixed-competitive inhibition of human recombinant PTP1B using p-NPP as substrate preincubated for 10 mins followed by substrate addition measured after 20 mins by Lineweaver-Burk/Dixon plot analysis
How it was run: (§4)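 Kinetic mode and Ki came from Lineweaver–Burk and Dixon plots of initial velocity at several substrate and inhibitor concentrations. Ki was read as the negative x-axis value where three Dixon lines intersect. Data are the mean reciprocal initial velocity, n = 3 replicates per substrate concentration.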

[7] = target: T3, Tyrosine-protein phosphatase non-receptor type 1; experiment: Uncompetitive inhibition of human recombinant PTP1B using p-NPP as substrate preincubated for 10 mins followed by substrate addition measured after 20 mins by Lineweaver-Burk/Dixon plot analysis; how it was run: as §4
[8] = target: T3, Tyrosine-protein phosphatase non-receptor type 1; experiment: Competitive inhibition of human recombinant PTP1B using p-NPP as substrate preincubated for 10 mins followed by substrate addition measured after 20 mins by Lineweaver-Burk/Dixon plot analysis; how it was run: as §4

## O=C(O)c1c(-c2ccc(O)cc2)ccc(CO)c1C#Cc1ccc(O)cc1
[1]
  inhibition: Dose-dependent effect
[2]
  fold change (FC): 1.24
[3]
  Activity: Non-toxic
[4]
  inhibition: Dose-dependent effect
[5]
  IC50: 13.2 µM
[6]
  Ki: 14.5 µM

## O=C1C[C@@H](c2cc(-c3c(O)ccc4c(=O)cc(-c5ccc(O)cc5)oc34)c(O)cc2O)Oc2cc(O)cc(O)c21
[1]
  inhibition: Dose-dependent effect
[3]
  Activity: Non-toxic
[4]
  inhibition: Dose-dependent effect
[5]
  IC50: 9.8 µM
[7]
  Ki: 10.4 µM

## O=c1c(-c2c(O)cc(O)c3c(=O)cc(-c4ccc(O)cc4)oc23)c(-c2ccc(O)cc2)oc2cc(O)cc(O)c12
[1]
  inhibition: Dose-dependent effect
[2]
  fold change (FC): 1.44
[3]
  Activity: Non-toxic
[4]
  inhibition: Dose-dependent effect
[5]
  IC50: 4.5 µM
[6]
  Ki: 4.6 µM

## O=c1cc(-c2ccc(O)c(-c3c(O)cc(O)c4c(=O)cc(-c5ccc(O)cc5)oc34)c2)oc2cc(O)cc(O)c12 [AMENTOFLAVONE]
[1]
  inhibition: Dose-dependent effect
[3]
  Activity: Non-toxic
[4]
  inhibition: Dose-dependent effect
[5]
  IC50: 7.4 µM
[6]
  Ki: 7.8 µM

## O=c1cc(-c2ccc(O)cc2)oc2c(-c3c(O)cc(O)c4c(=O)cc(-c5ccc(O)cc5)oc34)c(O)cc(O)c12 [CUPRESSUFLAVONE]
[1]
  inhibition: Dose-dependent effect
[3]
  Activity: Non-toxic
[4]
  inhibition: Dose-dependent effect
[5]
  IC50: 9.6 µM
[8]
  Ki: 10.7 µM

## O=c1cc(-c2ccc(O)c(-c3c(O)cc4oc(-c5ccc(O)cc5)cc(=O)c4c3O)c2)oc2cc(O)cc(O)c12 [ROBUSTAFLAVONE]
[1]
  inhibition: Dose-dependent effect
[3]
  Activity: Non-toxic
[4]
  inhibition: Dose-dependent effect
[5]
  IC50: 6.2 µM
[6]
  Ki: 6.8 µM

## O=c1cc(-c2ccc(O)c(-c3c(-c4ccc(O)cc4)oc4cc(O)cc(O)c4c3=O)c2)oc2cc(O)cc(O)c12 [TAIWANIAFLAVONE]
[1]
  inhibition: Dose-dependent effect
[2]
  fold change (FC): 1.47
[3]
  Activity: Non-toxic
[4]
  inhibition: Dose-dependent effect
[5]
  IC50: 5.4 µM
[6]
  Ki: 4.5 µM
